In general, IC50 refers to the concentration at which inhibition is half-maximal. As usually defined, the MIC is the smallest concentration in the dilution series that meets the test's criterion for growth inhibition.

The source of these data is ChEMBL document CHEMBL3734668, “Evaluation of small molecule SecA inhibitors against methicillin-resistant Staphylococcus aureus” (Bioorg Med Chem, 2015).

≈ marks a conversion by molar mass, not a printed value. Calls of active or inactive are those of the source.

Assay [1] deals with Staphylococcus aureus. Nature of the assay: Potency index, ratio of MIC for rifampicin to MIC for test compound against Methicillin resistant Staphylococcus aureus. It counts as functional.
The test system of assay [2] is Staphylococcus aureus. The experiment in a line: Potency index, ratio of MIC for polymyxin B to MIC for test compound against Methicillin resistant Staphylococcus aureus. It is filed as functional.
For assay [3], the system named is Staphylococcus aureus. Nature of the assay: Bactericidal activity against Methicillin sensitive Staphylococcus aureus ATCC 6538 assessed as CFU reduction at 30 uM for 1 hr. It is filed as functional. In outline: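 Log-phase LB cultures (OD600 ≈ 0.5) mixed with a range of inhibitor concentrations, shaken at 1,000 rpm, 37 °C, 1 hr, under normal room light. Cultures serially diluted in LB, plated on LB agar, incubated overnight at 37 °C. CFU counted; bactericidal effect taken as CFU reduction versus untreated control.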

Assay [4] relates to Staphylococcus aureus. The experiment in a line: Potency index, ratio of MIC for tetracycline to MIC for test compound against Methicillin resistant Staphylococcus aureus. It is filed as functional.
Assay [5] has as its target T1, Protein translocase subunit SecA 1 (Staphylococcus aureus (strain NCTC 8325)) (UniProt O06446).
T1 sequence (whole entry): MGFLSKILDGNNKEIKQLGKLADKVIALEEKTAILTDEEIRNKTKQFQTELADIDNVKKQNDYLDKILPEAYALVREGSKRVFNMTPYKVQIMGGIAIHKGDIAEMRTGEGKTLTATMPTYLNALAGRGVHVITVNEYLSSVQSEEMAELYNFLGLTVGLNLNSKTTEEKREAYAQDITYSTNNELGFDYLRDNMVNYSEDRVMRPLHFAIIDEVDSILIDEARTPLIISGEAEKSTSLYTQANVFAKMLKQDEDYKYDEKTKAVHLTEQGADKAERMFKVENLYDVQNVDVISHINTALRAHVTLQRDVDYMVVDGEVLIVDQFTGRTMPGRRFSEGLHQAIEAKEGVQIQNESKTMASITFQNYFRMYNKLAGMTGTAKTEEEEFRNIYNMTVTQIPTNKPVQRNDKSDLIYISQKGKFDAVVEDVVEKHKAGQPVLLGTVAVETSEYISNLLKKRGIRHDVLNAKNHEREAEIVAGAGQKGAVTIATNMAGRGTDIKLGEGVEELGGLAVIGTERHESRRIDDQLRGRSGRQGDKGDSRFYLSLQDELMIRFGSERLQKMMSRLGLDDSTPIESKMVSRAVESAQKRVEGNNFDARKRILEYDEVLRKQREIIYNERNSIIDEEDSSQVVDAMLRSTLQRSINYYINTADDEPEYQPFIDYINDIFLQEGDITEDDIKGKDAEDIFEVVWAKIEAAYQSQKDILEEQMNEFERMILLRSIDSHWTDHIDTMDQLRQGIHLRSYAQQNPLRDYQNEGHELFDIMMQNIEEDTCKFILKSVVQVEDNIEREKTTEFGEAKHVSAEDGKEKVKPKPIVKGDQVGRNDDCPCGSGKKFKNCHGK
The experiment in a line: Inhibition of Staphylococcus aureus SecA1 assessed as reduction in secretion of alpha-hemolysin at 10 uM by Western blot analysis. In outline: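 S. aureus Mu50 grown in LB at 37 °C; inhibitor added at mid-log phase and cultures sampled at several time points. Supernatants separated by centrifugation, filtered 0.45 μm, and probed by Western blot with antibodies to α-hemolysin, TSST-1 or enterotoxin B.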

The subject of assay [6] is Staphylococcus aureus. Nature of the assay: Bactericidal activity against Methicillin resistant Staphylococcus aureus Mu50 assessed as CFU reduction for 1 hr. It is filed as functional, organism-based. In outline: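 Log-phase Mu50 cultures (OD600 ≈ 0.5) mixed with a range of inhibitor concentrations, shaken 1,000 rpm at 37 °C for 1 hr under normal room light. Cultures then serially diluted in LB, plated on LB agar and incubated overnight at 37 °C. Activity expressed as reduction in CFU relative to untreated control containing matching DMSO.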

The target of assay [7] is T2, Protein translocase subunit SecA 1 (Staphylococcus aureus (strain NCTC 8325), UniProt O06446).
T2 sequence (O06446 whole entry): T1 sequence (whole entry)
Nature of the assay: Inhibition of Staphylococcus aureus ATCC 35556 SecA1 liposomal ion channel activity in Xenopus laevis oocytes incubated for 3 hrs measured by recording ion current for 1 min. It is filed as cell-based. In outline:
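Xenopus laevis oocytes injected at animal pole with 50 nl containing 120 ng liposomes, 120 ng SaSecA1, 14 ng proOmpA, 2 mM ATP, 1 mM Mg(OAc)2 plus varying inhibitor. Incubated 3 hr at 23 °C, then ion current recorded continuously 1 min.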

The subject of assay [8] is Staphylococcus aureus. Nature of the assay: Potency index, ratio of MIC for vancomysin to MIC for test compound against Methicillin resistant Staphylococcus aureus. It is filed as functional.
In assay [9] the test system is Staphylococcus aureus. The experiment in a line: Bacteriostatic activity against Staphylococcus aureus ATCC 6538 after 24 hrs. It is filed as functional. Particulars: ATCC 6538, 24 h.
In assay [10] the test system is Staphylococcus aureus. The experiment in a line: Potency index, ratio of MIC for kanamycin to MIC for test compound against Methicillin resistant Staphylococcus aureus. It counts as functional.
Assay [11] concerns the target T3, Protein translocase subunit SecA 2 (Staphylococcus aureus (strain NCTC 8325), UniProt Q2FUW6).
T3 sequence (Q2FUW6 whole entry): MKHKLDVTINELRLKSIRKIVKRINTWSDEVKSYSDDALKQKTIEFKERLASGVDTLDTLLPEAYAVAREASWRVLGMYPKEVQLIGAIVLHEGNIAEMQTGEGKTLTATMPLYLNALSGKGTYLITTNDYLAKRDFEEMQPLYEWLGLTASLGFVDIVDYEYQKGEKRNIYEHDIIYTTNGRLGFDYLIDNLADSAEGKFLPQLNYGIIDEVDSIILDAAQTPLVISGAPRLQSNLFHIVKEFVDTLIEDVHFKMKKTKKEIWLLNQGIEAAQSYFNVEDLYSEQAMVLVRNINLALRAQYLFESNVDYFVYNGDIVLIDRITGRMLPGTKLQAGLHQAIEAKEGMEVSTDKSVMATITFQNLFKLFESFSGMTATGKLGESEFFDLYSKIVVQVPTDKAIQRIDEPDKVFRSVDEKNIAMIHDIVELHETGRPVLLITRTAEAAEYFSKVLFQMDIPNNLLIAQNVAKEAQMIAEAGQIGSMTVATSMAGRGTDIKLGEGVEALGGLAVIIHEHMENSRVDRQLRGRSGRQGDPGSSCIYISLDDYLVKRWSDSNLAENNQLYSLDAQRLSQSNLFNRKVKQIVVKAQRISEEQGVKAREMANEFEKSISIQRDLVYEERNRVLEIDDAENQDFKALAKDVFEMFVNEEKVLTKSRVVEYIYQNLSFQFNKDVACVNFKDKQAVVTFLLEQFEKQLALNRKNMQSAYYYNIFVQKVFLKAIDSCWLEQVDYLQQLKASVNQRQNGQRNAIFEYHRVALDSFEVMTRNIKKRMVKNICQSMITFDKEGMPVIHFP
The experiment in a line: Inhibition of Staphylococcus aureus ATCC 35556 SecA2 expressed in Escherichia coli BL21-gammaDE3 assessed as reduction in intrinsic ATPase activity incubated for 3 hrs measured by malachite green colorimetric method.

On to `CCCCCCC1c2ccc(O)cc2Oc2cc(O)ccc21`, for which the Ratio in [1] was 250; in assay [2], 7; in [4], 7; in assay [8], 2; in assay [10], 250. The Activity in [3] was 2 log10CFU/ml; in assay [6], “Dose-dependent effect”. The inhibition result in assay [5] was “Active”. Moreover, the IC50 in assay [7] is 1 µM; in assay [11] it was 15 µM. The MIC in assay [9] turned out to be 4 µg/mL (≈ 13.4 µM).
